Results on 20 compounds are retold here after ChEMBL document CHEMBL1144854, “Synthesis and biological evaluation of novel 6-substituted 5-alkyl-2-(arylcarbonylmethylthio)pyrimidin-4(3H)-ones as potent non-nucleoside HIV-1 reverse transcriptase inhibitors” (Bioorg Med Chem, 2008).

The source made the active and inactive calls. The calls are words filed in the database; no cut-off is given here.

As a reminder, the EC50 is the concentration that produces a half-maximal response. Higher therefore signals a need for much substance. As usually defined, the CC50 is the concentration that lowers cell viability or growth by half.

Data set [1] relates to Human immunodeficiency virus 1. The data set can be described thus: Antiviral activity against HIV1 3B infected in MT4 cells by MTT. The settings on record: Human immunodeficiency virus 1, 3B. It is filed as functional, organism-based. The essentials: (§1)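 MT-4 cells at 1 × 10^5 cells/mL were infected at MOI 0.02 with virus stocks pre-titrated in MT-4 cells (CCID50) and immediately plated onto serial compound dilutions. Compound stocks were 50 mM in DMSO. Viable cells were counted by MTT after 4 days at 37 °C. EC50 is the concentration giving 50% protection from viral cytopathicity, as the mean of ≥2 separate experiments.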

The nature of data set [2]: Selectivity index, ratio of CC50 for human MT4 cells to EC50 for HIV1 3B. It is filed as functional.
A short description of data set [3]: Cytotoxicity against human MT4 cells. In kind it is cell-based. The essentials:
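Uninfected MT-4 cells were run in parallel with the antiviral plates: serial compound concentrations from 50 mM DMSO stocks, 4 days at 37 °C, viability by MTT. CC50 is the concentration cutting viability by 50%, as the mean of ≥2 separate experiments.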

For data set [4], the system named is Human immunodeficiency virus 2. The data set can be described thus: Antiviral activity against HIV2 ROD infected in MT4 cells by MTT. The settings on record: Human immunodeficiency virus 2, ROD. In kind it is functional, organism-based. The essentials:
as §1

Data set [5] has as its system Human immunodeficiency virus 1. The data set can be described thus: Antiviral activity against HIV1 RES056 infected in MT4 cells by MTT. It is filed as functional, organism-based. The note with it: Human immunodeficiency virus 1, RES056, MT4. The procedure, abridged: as §1
Data set [6] in a line: Selectivity index, ratio of CC50 for human MT4 cells to EC50 for HIV1 RES056.
The subject of a further data set is MT4. Described as above.

In the case of `COc1ccc(C(=O)CSc2nc(Cc3ccc(Br)cc3)c(C)c(=O)[nH]2)cc1`, the values for the EC50 in data set [1] and in data set [4] were 8.97 µM and no less than 226 µM, respectively. Besides, the “Ratio CC50/EC50” value in data set [2] is on record as greater than 30. In addition, the CC50 in data set [3] was greater than 272 µM.
Regarding `Cc1cn([C@H]2C[C@H](N=[N+]=[N-])[C@@H](CO)O2)c(=O)[nH]c1=O` [ZIDOVUDINE], the EC50 in data set [5] came out at 0.006 µM; in data set [1], 0.005 µM. Further, the results for the “Ratio CC50/EC50” value in data set [6] and in data set [2] were greater than 15592 and greater than 17990, respectively. Besides, the CC50 in data set [3] is greater than 93.5 µM.
As for `COc1ccc(C(=O)CSc2nc(C(c3ccccc3)c3ccccc3)c(C)c(=O)[nH]2)cc1`, the 50% effective concentration (EC50) in data set [1] was 1.38 µM; in data set [4], greater than 274 µM. In addition, in data set [2], the “Ratio CC50/EC50” value was greater than 199. The compound also returned a half-maximal cytotoxic concentration (CC50) in data set [3] greater than 274 µM.
On to `CCc1c(Cc2cccc(Br)c2)nc(SCC(=O)c2ccc(OC)cc2)[nH]c1=O`, for which the concentration for a half-maximal effect (EC50) in data set [1] is 0.16 µM; in data set [4] it was greater than 142 µM. For the same compound, in data set [2], the “Ratio CC50/EC50” value turned out to be 887. The compound also had a CC50 in data set [3] of 142 µM.
For `COc1ccc(C(=O)CSc2nc(Cc3cc(C(F)(F)F)cc(C(F)(F)F)c3)c(C)c(=O)[nH]2)cc1` the same measures were 46.1 µM, greater than 242 µM, greater than 5 and greater than 242 µM.
For the compound `CCc1c(Cc2cc(C)cc(C)c2)nc(SCC(=O)c2ccc(OC)cc2)[nH]c1=O`, the concentration giving a half-maximal response (EC50) in data set [5] is greater than 239 µM; in data set [1], 0.018 µM; in data set [4] it was 52.8 µM. Besides, in data set [2], the “Ratio CC50/EC50” value was “>=13278”. In data set [3], this compound displayed a half-maximal cytotoxic concentration (CC50) of no less than 239 µM.
Regarding `CCc1c(Cc2ccc(Br)cc2)nc(SCC(=O)c2ccc(OC)cc2)[nH]c1=O`, the EC50 in data set [1] was 7.94 µM; in data set [4], greater than 264 µM. The “Ratio CC50/EC50” value in data set [2] is on record as greater than 33. The same compound returned a CC50 in data set [3] greater than 264 µM.
Turning to `CC(C)Nc1cccnc1N1CCN(C(=O)c2cc3cc(NS(C)(=O)=O)ccc3[nH]2)CC1` [DELAVIRDINE], the EC50 was greater than 3.62 µM in data set [5] and 0.072 µM in data set [1]. Moreover, the “Ratio CC50/EC50” value in data set [2] is listed as greater than 50. In data set [3], this compound gave a CC50 greater than 3.62 µM.
`CCc1c(Cc2ccccc2Br)nc(SCC(=O)c2ccc(OC)cc2)[nH]c1=O`: the EC50 in data set [1] was 0.04 µM; in data set [4], greater than 187 µM. The “Ratio CC50/EC50” value in data set [2] was 4675. The same compound returned a 50% cytotoxic concentration (CC50) in data set [3] of 187 µM.
For `CCc1c(Cc2ccc(-c3ccccc3)cc2)nc(SCC(=O)c2ccc(OC)cc2)[nH]c1=O`, the 50% effective concentration (EC50) in data set [1] and in data set [4] was greater than 266 µM throughout. In data set [3], this compound returned a cytotoxic concentration (CC50) greater than 266 µM.
`COc1ccc(C(=O)CSc2nc(Cc3cc(C)cc(C)c3)c(C)c(=O)[nH]2)cc1`: the concentration giving a half-maximal response (EC50) in data set [5] is greater than 308 µM; in data set [1] it was 0.054 µM; in data set [4], 60.6 µM. The outcome with MT4 was inactive. Besides, the “Ratio CC50/EC50” value in data set [2] was greater than 5704. For the same compound, in data set [3], the CC50 is greater than 308 µM.
For the compound `COc1ccc(C(=O)CSc2nc(Cc3cccc(O)c3)c(C)c(=O)[nH]2)cc1`, the concentration giving a half-maximal response (EC50) is 4.44 µM in data set [1] and greater than 59 µM in data set [4]. In addition, the “Ratio CC50/EC50” value in data set [2] is on record as 16. In data set [3], this compound registered a half-maximal cytotoxic concentration (CC50) of 70 µM.
For `COc1ccc(C(=O)CSc2nc(Cc3c(Cl)cccc3Cl)c(C)c(=O)[nH]2)cc1`, in that order: 0.044 µM, greater than 278 µM, greater than 6318 and greater than 278 µM.
`COc1ccc(C(=O)CSc2nc(Cc3ccccc3Br)c(C)c(=O)[nH]2)cc1`: the EC50 in data set [1] was 0.63 µM; in data set [4], greater than 272 µM. Moreover, in data set [2], the “Ratio CC50/EC50” value is greater than 432. Moreover, the CC50 in data set [3] was greater than 272 µM.
On to `COc1ccc(C(=O)CSc2nc(Cc3cccc(Br)c3)c(C)c(=O)[nH]2)cc1`, for which the values for the 50% effective concentration (EC50) in data set [1] and in data set [4] were 0.89 µM and 203 µM, respectively. Moreover, the “Ratio CC50/EC50” value in data set [2] is recorded as “>=220”. In data set [3], this compound gave a 50% cytotoxic concentration (CC50) of no less than 196 µM.
For the compound `CCc1c(Cc2cc(C(F)(F)F)cc(C(F)(F)F)c2)nc(SCC(=O)c2ccc(OC)cc2)[nH]c1=O`, the concentration for a half-maximal effect (EC50) is 0.79 µM in data set [1] and greater than 236 µM in data set [4]. The “Ratio CC50/EC50” value in data set [2] was greater than 299. Moreover, the CC50 in data set [3] was greater than 236 µM.
As for `Cc1c(Cc2cccc3ccccc23)nc(SCC(=O)c2ccccc2)[nH]c1=O`, the concentration giving a half-maximal response (EC50) is 0.22 µM in data set [1] and no less than 42.2 µM in data set [4]. The “Ratio CC50/EC50” value in data set [2] was “>=1386”. This compound also returned a 50% cytotoxic concentration (CC50) in data set [3] of no less than 305 µM.
As to `CCc1c(Cc2cc(C)cc(C)c2)nc(SCC(=O)c2ccccc2)[nH]c1=O`, the concentration giving a half-maximal response (EC50) in data set [5] was 19.8 µM; in data set [1], 0.01 µM; in data set [4], 154 µM. Besides, the “Ratio CC50/EC50” value in data set [6] is on record as greater than 16; in data set [2] it was greater than 31800. Besides, in data set [3], the CC50 was greater than 318 µM.
On to `CCc1c(C(c2ccccc2)c2ccccc2)nc(SCC(=O)c2ccc(OC)cc2)[nH]c1=O`, for which the EC50 in data set [1] was 3.49 µM; in data set [4], greater than 266 µM. For the same compound, the “Ratio CC50/EC50” value in data set [2] is greater than 76. The compound also gave a CC50 in data set [3] greater than 266 µM.
`O=C1Nc2ccc(Cl)cc2C(C#CC2CC2)(C(F)(F)F)O1` (single isomer, unassigned) [EFAVIRENZ] came in with a CC50 in data set [3] greater than 6.34 µM.
